Legend:
primary CLL cells = test: Primary CLL cell apoptosis; assay type: cell-based, human; conditions: 24 h; 0.5 mM BEZ, 5 μM MPA, 5.1 μM 4-MDDT; n=4 samples
Outline: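 Patient blood mononuclear cells isolated on Ficoll, with consent and ethical approval. Co-cultured 10:1 on non-CD40L-expressing L-cell fibroblast stroma in 96-well plates. Treated in triplicate for 24 h against solvent control. Viability read by annexin V/propidium iodide staining and flow cytometry; n=4 patient samples ± s.e.m.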

[1] = test system: HL-60, K562 and KG1a AML cell lines; test: Cumulative cell counts / viability of AML cell lines; assay type: cell-based; conditions: 7 days, 5 μM MPA, 50 μM 4-MDDT
Outline: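 HL60, K562 and KG1a cells kept in RPMI-1640 with L-glutamine, 10% heat-inactivated FBS and penicillin/streptomycin at 37 °C, 5% CO2, passaged every 2 days at 0.25–1.5 × 10^6 cells/ml. Treated 7 days at 1 × 10^4 cells/well or 0.25 × 10^6 cells/ml in flasks, with DMSO/ethanol solvent controls. Cumulative viable counts by manual counting or flow cytometry with viable gates and counting beads. Mean of ≥3 experiments ± s.e.m.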

HL-60 cells = test: HL-60 differentiation; assay type: cell-based; conditions: 5 μM MPA, 50 μM 4-MDDT
Outline: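 HL-60 cells grown in RPMI-1640 with 10% heat-inactivated FBS at 37 °C, 5% CO2. Treated 7 days and re-fed and re-treated every 2 days, with solvent controls. At day 7, PE-CD11b staining read by flow cytometry, mean of ≥3 experiments ± s.e.m. Cytospins from 75–100 μl of culture were air-dried, methanol-fixed and Jenner–Giemsa stained for morphology.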

recombinant AKR1C1-4 = conditions: ref Hebert et al, 2013; cited from earlier work
recombinant AKR1C3 = biological target: T1, recombinant AKR1C3 (Homo sapiens, UniProt P42330); test: AKR1C-diaphorase; assay type: biochemical; conditions: freshly prepared solution
T1 sequence (P42330 1-323): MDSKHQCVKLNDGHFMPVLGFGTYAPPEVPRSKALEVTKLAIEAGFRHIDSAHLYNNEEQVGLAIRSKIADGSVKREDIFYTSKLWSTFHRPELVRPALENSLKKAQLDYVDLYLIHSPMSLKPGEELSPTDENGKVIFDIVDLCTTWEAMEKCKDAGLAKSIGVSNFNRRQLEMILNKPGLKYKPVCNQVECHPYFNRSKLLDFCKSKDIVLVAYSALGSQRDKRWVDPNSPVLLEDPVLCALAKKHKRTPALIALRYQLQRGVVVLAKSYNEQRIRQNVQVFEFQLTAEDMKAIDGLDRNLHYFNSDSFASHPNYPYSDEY

[2] = Stability of the DMSO solution; assay type: physicochemical; conditions: solution in DMSO

CC(=O)O[C@]1(C(C)=O)CC[C@H]2[C@@H]3C[C@H](C)C4=CC(=O)CC[C@]4(C)[C@H]3CC[C@@]21C [MPA, medroxyprogesterone acetate]
apoptosis of CLL cells, single agent (primary CLL cells): neither BEZ nor MPA as single agents markedly increased apoptosis | AML cell killing when combined with BEZ ([1]; with 0.5 mM BEZ, NCI compounds at 10 times the IC50, 10 μM A1/A6/A9): greatly enhanced AML cell killing | anti-proliferative effect, agent alone ([1]; NCI compounds at 10 times the IC50): moderate but statistically anti-proliferative effect | HL-60 cell differentiation in response to ATRA (HL-60 cells; day 7, with 10 nM ATRA): promoted the differentiation of HL-60 cells | HL-60 cell differentiation (CD11b, phenotypic changes) combined with BEZ (HL-60 cells; day 7, with 0.5 mM BEZ): strongly promoted HL-60 cell differentiation

O=C(O)c1cccc(S(=O)(=O)N2CCc3ccccc3C2)c1 [A1, 3-(3,4-dihydro-1H-isoquinoline-2-sulphonyl)-benzoic acid]
AKR1C3 selectivity in the CRT screen (recombinant AKR1C1-4): AKR1C3-selective inhibitors

CN(C)[C@@H]1C(O)=C(C(N)=O)C(=O)[C@@]2(O)C(O)=C3C(=O)c4c(O)cccc4[C@@](C)(O)[C@H]3C[C@@H]12 [tetracycline]
AKR1C3-inhibitory activity (recombinant AKR1C3): no AKR1C3-inhibitory activity | chemical stability [2]: rapid conversion of the dissolved tetracycline to an unknown breakdown product

O=C(N1CCOCC1)N1CCN(c2ccc(Cl)cc2)CC1 [A9, [4-(4-chloro-phenyl)-piperazin-1-yl]-morpholin-4-yl-methanone]
AKR1C3 selectivity in the CRT screen (recombinant AKR1C1-4): AKR1C3-selective inhibitors

CC(C)(Oc1ccc(CCNC(=O)c2ccc(Cl)cc2)cc1)C(=O)O [BEZ, bezafibrate]
apoptosis of CLL cells, single agent (primary CLL cells): neither BEZ nor MPA as single agents markedly increased apoptosis
